From ChEMBL document CHEMBL1123007, “New antiarrhythmic agents. N-aryl-8-pyrrolizidinealkanamides” (J Med Chem, 1985)
Active and inactive are the calls of the source. No cut-off for these calls is given here.

What was measured:
[1] = Ratio of LD50 to ED50 evaluated for its antiarrhythmic potency; format: functional, Heart
[2] = Potency of the drug was evaluated by comparison with Lidocain; potency = ED50 of Lidocaine /ED50 of compound.; format: functional
Mus musculus [3] = experiment: Antiarrhythmic activity evaluated in mouse after subcutaneous administration; format: functional; settings: Heart, sc
Summary of the method: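 Male DDY mice (18-22 g), groups of 10, dosed s.c. at 0.1 mL/10 g body weight, three to four doses per compound. ED50 (dose protecting 50% from fibrillation) by Litchfield-Wilcoxon, with 95% confidence limits.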

Mus musculus [4] = experiment: Antiarrhythmic activity evaluated in mouse after subcutaneous administration; No effect; format: functional, organism-based; settings: Heart
[5] = Acute toxicity was determined in mice; format: organism-based; settings: mouse, in vivo
[6] = Potency of the drug was evaluated by comparison with Lidocain; potency = ED50 of Lidocaine /ED50 of compound; format: functional

Structure (SMILES) | Ratio [1] | Potency [2] | other results
Cc1cccc(NC(=O)CC23CCCN2CCC3)c1C | 7.33 | 0.56 | –
O=C(CC12CCCN1CCC2)Nc1ccccc1Br | 7.54 | 0.76 | –
Cc1cc(C)cc(NC(=O)CC23CCCN2CCC3)c1 | 6.83 | 0.69 | –
Cc1cc(C)c(NC(=O)CC23CCCN2CCC3)c(C)c1 | 9.09 | 1.22 | –
CCN(CC)CC(=O)Nc1c(C)cccc1C [LIDOCAINE] | – | 1 | ED50 (Mus musculus [3]): 29 mg/kg
Cc1ccc(NC(=O)CC23CCCN2CCC3)cc1 | – | – | ED20 (Mus musculus [3]): 100 mg/kg
O=C(CC12CCCN1CCC2)Nc1ccccc1 | – | – | ED50 (Mus musculus [4]): inactive
Cc1cccc(C)c1NC(=O)CC12CCCN1CCC2 | – | 1.51 | –
Cc1cccc(C)c1NC(=O)C12CCCN1CCC2 | – | – | LD50 [5]: 603 mg/kg; ED20 (Mus musculus [3]): 100 mg/kg
COc1ccc(OC)c(NC(=O)CC23CCCN2CCC3)c1 | 2.26 | 0.44 | –
Nc1ccccc1NC(=O)CC12CCCN1CCC2 | 6.33 | – | Potency [6]: 0.9; ED50 (Mus musculus [3]): 100 mg/kg
Nc1ccc(NC(=O)CC23CCCN2CCC3)cc1 | – | – | LD50 [5]: 12 mg/kg
O=C(CC12CCCN1CCC2)Nc1c(Cl)cccc1Cl | – | – | ED20 (Mus musculus [3]): 100 mg/kg
COc1ccc(NC(=O)CC23CCCN2CCC3)cc1 | 4.8 | 0.6 | –
COc1cccc(NC(=O)CC23CCCN2CCC3)c1 | – | – | ED40 (Mus musculus [3]): 100 mg/kg
Cc1ccc(NC(=O)CC23CCCN2CCC3)cc1C | 7.36 | 0.47 | –
O=C(CC12CCCN1CCC2)Nc1ccccc1Cl | – | – | ED20 (Mus musculus [3]): 100 mg/kg
CCc1cccc(CC)c1NC(=O)CC12CCCN1CCC2 | 9.93 | 1.41 | –
Cc1ccc(C)c(NC(=O)CC23CCCN2CCC3)c1 | 5.56 | 0.5 | –
COc1ccccc1NC(=O)CC12CCCN1CCC2 | – | – | ED40 (Mus musculus [3]): 100 mg/kg
Cc1ccccc1NC(=O)CC12CCCN1CCC2 | – | – | ED40 (Mus musculus [3]): 100 mg/kg
